Calls of active or inactive are those of the source. The calls are words filed in the database; no cut-off is given here.
Experiments:
[1] = target: GABA-A receptor; anion channel; test: In vitro displacement of [3H]diazepam from GABA-A benzodiazepine receptor in rat cerebral cortex; type: tissue-based
How it was run: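 Cortex from adult male Sprague–Dawley rats homogenized in 50 mM Tris-HCl pH 7.4, homogenization–centrifugation repeated three times in total. Membranes incubated with graded compound concentrations and [3H]diazepam (final 2 nM) for 90 min at 4 °C. Bound ligand collected by rapid GF/B filtration and counted by liquid scintillation. Nonspecific binding defined with 5 μM flunitrazepam.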

Mus musculus [2] = test: Dose required to antagonize Diazepam (2.5 mg/kg) anticonvulsant effects in mice treated with pentylenetetrazole (80 mg/kg); type: functional
How it was run: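 Adult male mice (20–25 g) given diazepam 2.5 mg/kg ip in 10% diluted emulphor–90% saline. Drug or vehicle given ip 5 min later, then PTZ 80 mg/kg ip (CD100) after another 5 min. Two independent raters scored clonic-tonic convulsions; animals counted protected if seizure-free for 15 min. ED50 = dose antagonizing diazepam's anticonvulsant effect in 50% of mice.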

Mus musculus [3] = test: Dose required to induce convulsions in mice treated with subconvulsant pentylenetetrazole (40 mg/kg); type: functional
How it was run: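 Adult male mice (20–25 g) given drug ip (suspended in 10% diluted emulphor–90% saline, HCl salts), then challenged 5 min later with subconvulsant PTZ (40 mg/kg ip). Two independent raters observed clonic-tonic convulsions. ED50 = dose inducing convulsions in 50% of mice. Highest dose tested 40 mg/kg.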

Mus musculus [4] = test: Dose required to antagonize Diazepam (2.5 mg/kg) anticonvulsant effects in mice treated with pentylenetetrazole (80 mg/kg) (inactive); type: functional, organism-based
Mus musculus [5] = test: Dose required to induce convulsions in mice treated with subconvulsant pentylenetetrazole (40 mg/kg) (inactive); type: functional, organism-based
[6] = In vitro displacement of [3H]-diazepam from GABA-A benzodiazepine receptor in rat cerebral cortex; type: tissue-based
How it was run: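 Cortex from adult male Sprague–Dawley rats homogenized in 50 mM Tris-HCl pH 7.4, washed three times and resuspended. Incubated with varying test concentrations and [3H]diazepam (2 nM final) for 90 min at 4 °C. Ended by GF/B filtration, radioactivity counted by scintillation. Nonspecific binding defined with 5 μM flunitrazepam. IC50 reported.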

SMILES	IC50 [1] [nM]	also measured
O=C(OC1CCCC1)c1cc2c3ccccc3nc-2c[nH]1	50	–
c1ccc(CNc2ccc3[nH]c4cnccc4c3c2)cc1	106	ED50 (Mus musculus [2]): 38 mg/kg; ED50 (Mus musculus [3]): 28 mg/kg
OCc1cc2c3cc(NCc4ccccc4)ccc3nc-2c[nH]1	76	ED50 (Mus musculus [4]): inactive; ED50 (Mus musculus [3]): 40 mg/kg
COC(=O)c1cc2c(cn1)[nH]c1ccc(NCc3ccccc3)cc12	10	ED50 (Mus musculus [5]): inactive; ED50 (Mus musculus [2]): 15.5 mg/kg
c1ccc(CNc2ccc3[nH]c4ccccc4c3c2)cc1	> 5000	–
OCc1cc2c3ccccc3nc-2c[nH]1	1470	–
c1ccc2c(c1)[nH]c1cnccc12 [NORHARMANE]	–	IC50 [6]: 1620 nM
CC(=O)c1cc2c3ccccc3nc-2c[nH]1	58	–
Nc1ccc2[nH]c3cnccc3c2c1	1300	–
